The values below come from ChEMBL document CHEMBL4406809, “Design of balanced COX inhibitors based on anti-inflammatory and/or COX-2 inhibitory ascidian metabolites” (Eur J Med Chem, 2019).

Calls of active or inactive are those of the source. No cut-off for these calls is given here.

In data set [1] the test system is RAW264.7. Briefly: Antiinflammatory activity against mouse RAW264.7 cells assessed as downregulation of LPS-stimulated COX2 protein expression at 10 uM pretreated for 1 hrs followed by LPS addition and measured after 24 hrs by Western blot analysis. The data set is classed as functional, cell-based. The method, boiled down:
(§1)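 RAW264.7 macrophages (DMEM, 10% heat-inactivated FBS, 37 °C, 5% CO2) pretreated with compound, then cultured with or without LPS 1 µg/mL for 24 h. Lysates in buffer with protease/phosphatase inhibitors, BCA-normalised, 10% SDS-PAGE, PVDF transfer, milk/TBS-T block, primary antibody overnight at 4 °C, HRP anti-rabbit secondary, chemiluminescence. Dexamethasone 10 µM positive control; mean ± SD of three independent experiments.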
In general terms: Immunoblotting shows a protein as a band on a membrane.

Data set [2] has as its system RAW264.7. The data set can be described thus: Antiinflammatory activity against mouse RAW264.7 cells assessed as downregulation of LPS-stimulated iNOS protein expression at 10 uM pretreated for 1 hrs followed by LPS addition and measured after 24 hrs by Western blot analysis. Format: functional, cell-based. In outline: as §1
For data set [3], the target named is T1, Prostaglandin G/H synthase 2 (Homo sapiens) (UniProt P35354).
T1 sequence (whole entry): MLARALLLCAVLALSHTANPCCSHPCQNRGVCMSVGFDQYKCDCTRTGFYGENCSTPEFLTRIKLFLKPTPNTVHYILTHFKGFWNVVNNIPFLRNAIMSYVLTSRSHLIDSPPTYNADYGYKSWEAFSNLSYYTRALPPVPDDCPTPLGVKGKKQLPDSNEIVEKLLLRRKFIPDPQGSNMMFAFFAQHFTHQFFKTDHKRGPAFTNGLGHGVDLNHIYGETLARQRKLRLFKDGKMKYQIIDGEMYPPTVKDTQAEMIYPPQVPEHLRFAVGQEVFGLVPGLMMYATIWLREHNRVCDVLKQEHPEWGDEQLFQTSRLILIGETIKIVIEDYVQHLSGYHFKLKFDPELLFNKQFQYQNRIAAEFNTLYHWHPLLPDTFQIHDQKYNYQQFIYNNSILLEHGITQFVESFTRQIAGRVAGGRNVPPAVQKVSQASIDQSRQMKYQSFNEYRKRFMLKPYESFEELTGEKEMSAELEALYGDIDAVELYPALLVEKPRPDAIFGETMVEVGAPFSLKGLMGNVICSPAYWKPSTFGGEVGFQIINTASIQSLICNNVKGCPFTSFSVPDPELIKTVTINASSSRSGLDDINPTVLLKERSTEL
Briefly: Inhibition of recombinant human COX2 at 30 uM using arachidonic acid as substrate pretreated for 5 mins followed by substrate addition and measured after 2 mins by fluorescence based enzyme immunoassay.

Data set [4] has as its target T2, Prostaglandin G/H synthase 1 (Ovis aries) (UniProt P05979).
T2 sequence (whole entry): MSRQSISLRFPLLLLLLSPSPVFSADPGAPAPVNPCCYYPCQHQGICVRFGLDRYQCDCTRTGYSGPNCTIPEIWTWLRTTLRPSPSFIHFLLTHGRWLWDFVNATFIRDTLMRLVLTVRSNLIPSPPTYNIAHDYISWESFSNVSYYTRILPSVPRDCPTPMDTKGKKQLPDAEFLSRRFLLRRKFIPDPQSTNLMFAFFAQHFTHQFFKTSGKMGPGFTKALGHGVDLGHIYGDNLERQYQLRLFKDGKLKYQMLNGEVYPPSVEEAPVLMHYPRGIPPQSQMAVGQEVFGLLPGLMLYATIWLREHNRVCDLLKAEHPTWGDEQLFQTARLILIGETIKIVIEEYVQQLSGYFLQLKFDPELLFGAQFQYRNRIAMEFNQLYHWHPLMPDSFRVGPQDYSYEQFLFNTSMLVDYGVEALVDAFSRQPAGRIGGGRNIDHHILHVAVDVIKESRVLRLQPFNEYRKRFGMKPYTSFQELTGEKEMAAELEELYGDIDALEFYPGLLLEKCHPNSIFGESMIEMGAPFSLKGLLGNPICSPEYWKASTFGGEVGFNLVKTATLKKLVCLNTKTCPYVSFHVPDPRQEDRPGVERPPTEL
The data set can be described thus: Inhibition of ovine COX1 at 30 uM using arachidonic acid as substrate pretreated for 5 mins followed by substrate addition and measured after 2 mins by fluorescence based enzyme immunoassay.

The target in data set [5] is Transcription factor p65 (Mus musculus) (UniProt Q04207). The data set can be described thus: Inhibition of LPS-induced NFkappaB p65 nuclear translocation in mouse RAW264.7 cells at 20 uM preincubated for 1 hrs followed by LPS-stimulation and measured after 24 hrs by DAPI staining based confocal microscopic method. The data set is classed as cell-based.
Chain of Transcription factor p65 (Mus musculus) (Q04207 whole entry): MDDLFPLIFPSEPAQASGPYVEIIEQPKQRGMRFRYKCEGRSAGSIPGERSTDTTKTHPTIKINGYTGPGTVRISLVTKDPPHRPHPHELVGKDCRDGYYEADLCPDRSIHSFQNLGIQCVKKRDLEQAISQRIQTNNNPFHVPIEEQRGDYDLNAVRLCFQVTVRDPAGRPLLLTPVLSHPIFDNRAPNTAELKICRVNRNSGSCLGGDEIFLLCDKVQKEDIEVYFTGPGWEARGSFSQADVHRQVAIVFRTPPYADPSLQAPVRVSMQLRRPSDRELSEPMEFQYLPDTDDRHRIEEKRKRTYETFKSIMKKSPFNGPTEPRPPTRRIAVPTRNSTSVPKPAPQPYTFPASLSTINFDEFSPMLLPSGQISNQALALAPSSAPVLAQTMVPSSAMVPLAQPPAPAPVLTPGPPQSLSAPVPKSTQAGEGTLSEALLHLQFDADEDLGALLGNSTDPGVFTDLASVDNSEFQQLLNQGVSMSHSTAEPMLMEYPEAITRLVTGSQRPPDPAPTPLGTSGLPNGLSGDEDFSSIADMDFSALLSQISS
Data set [6] deals with T3, I-kappa-B kinase (Mus musculus) (UniProt Q60680+O88351+O88522). Briefly: Inhibition of LPS-stimulated IKK phosphorylation in mouse RAW264.7 cells at 5 to 20 uM pretreated for 1 hrs followed by LPS addition and measured after 30 mins by Western blot analysis. The data set is classed as cell-based.
Data set [7] relates to RAW264.7. The data set can be described thus: Cytotoxicity against mouse RAW264.7 cells assessed as reduction in cell viability up to 50 uM incubated of WST assay. The data set is classed as cell-based. In outline:
(§2)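 Cells seeded at 1.0×10^4 cells/well, grown 12 h in DMEM with 10% FBS, then exposed 24 h to 10, 25 or 50 μM; medium-only controls. WST reagent added for 1 h at 37°C and absorbance read at 450 nm. Cells in exponential phase.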

Data set [8] in a line: Cytotoxicity against rat Ac2F cells assessed as reduction in cell viability up to 50 uM incubated of WST assay. The data set is classed as cell-based. In outline:
as §2

Data set [9] relates to RAW264.7. Briefly: Antiinflammatory activity against mouse RAW264.7 cells assessed as downregulation of LPS-stimulated iNOS protein expression at 20 uM pretreated for 1 hrs followed by LPS addition and measured after 24 hrs by Western blot analysis. Format: functional, cell-based. In outline: (§3)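 Cells treated at various concentrations, then cultured with or without LPS (1 µg/mL) for 24 h; dexamethasone 10 µM as positive control. Lysates taken in buffer with protease/phosphatase inhibitors and protein quantified by BCA. Equal protein run on 10% SDS-PAGE, transferred to PVDF, blocked in TBS-T/5% milk, then primary antibodies overnight at 4°C and HRP anti-rabbit secondary. Mean ± SD, n=3.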

For data set [10], the target named is Transcription factor p65 (Mus musculus) (UniProt Q04207). Briefly: Inhibition of LPS-stimulated NFkappaB p65 nuclear translocation in mouse RAW264.7 cells retreated for 1 hrs followed by LPS addition and measured after 30 mins by Western blot analysis. The data set is classed as cell-based.
In data set [11] the test system is RAW264.7. The data set can be described thus: Antiinflammatory activity against mouse RAW264.7 cells assessed as decrease in LPS-stimulated IL6 production pretreated for 1 hrs followed by LPS addition and measured after 24 hrs by sandwich ELISA. The data set is classed as functional, cell-based. In outline: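 RAW264.7 cells seeded at about 1×10^4 cells/well and grown 12 h. Pretreated 1 h with 2.5, 5 or 10 μM, then LPS 100 ng/mL added: 24 h for IL-6, 3 h for TNF-α. Cytokines in the medium quantified by sandwich ELISA, A450. Representative of three independent experiments.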
Background: An ELISA detects its analyte on a solid surface through an enzyme-linked reagent.

Data set [12] concerns RAW264.7. The data set can be described thus: Antiinflammatory activity against mouse RAW264.7 cells assessed as downregulation of LPS-stimulated iNOS protein expression pretreated for 1 hrs followed by LPS addition and measured after 24 hrs by Western blot analysis. The data set is classed as functional, cell-based. The method, boiled down: as §3
Data set [13] deals with T3, I-kappa-B kinase (Mus musculus). Briefly: Inhibition of LPS-stimulated IKK phosphorylation in mouse RAW264.7 cells assessed as decrease in IkappaBalpha phosphorylation level at 5 to 20 uM pretreated for 1 hrs followed by LPS addition and measured after 30 mins by Western blot analysis. Format: cell-based.
Data set [14] concerns RAW264.7. Briefly: Antiinflammatory activity against mouse RAW264.7 cells assessed as downregulation of LPS-stimulated COX2 protein expression pretreated for 1 hrs followed by LPS addition and measured after 24 hrs by Western blot analysis. The data set is classed as functional, cell-based. The method, boiled down: as §3
For data set [15], the system named is RAW264.7. The data set can be described thus: Antiinflammatory activity against mouse RAW264.7 cells assessed as reduction in LPS-stimulated ROS production pretreated for 1 hrs followed by LPS addition and measured after 24 hrs by DCFH-DA dye based fluorescence assay. Format: functional, cell-based. The method, boiled down: (§4)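 RAW264.7 cells at about 1×10^4 cells/well, grown 12 h, pretreated 1 h, then LPS 1 μg/mL for 24 h. Loaded with DCFH-DA at 100 μM final in FBS-free medium, 30 min at 37°C. After washing, fluorescence read at Ex 485/Em 520 nm on a plate reader; confocal imaging done in parallel dishes.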

The subject of data set [16] is RAW264.7. The data set can be described thus: Antiinflammatory activity against mouse RAW264.7 cells assessed as inhibition of LPS-stimulated NO production pretreated for 1 hrs followed by LPS addition and measured after 24 hrs by Griess reagent based assay. Format: functional, cell-based. In outline:
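RAW264.7 cells at about 1×10^4 cells/well, grown 12 h. Pretreated 1 h at 2.5, 5 or 10 μM, then LPS 25 ng/mL for 24 h. Supernatant mixed 1:1 with Griess reagent for 15 min at 37°C in the dark, A520 read. Nitrite quantified against 0–100 μM sodium nitrite standards.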
On the technique in general: Griess reagent forms a coloured azo dye with nitrite.

In a further data set the test system is L929. Briefly: Cytotoxicity against mouse L929 cells assessed as reduction in cell viability up to 50 uM incubated of WST assay. Format: cell-based. In outline: as §2
Data set [17] concerns the target T4, Prostaglandin G/H synthase 2 (Mus musculus) (UniProt Q05769).
T4 sequence (whole entry): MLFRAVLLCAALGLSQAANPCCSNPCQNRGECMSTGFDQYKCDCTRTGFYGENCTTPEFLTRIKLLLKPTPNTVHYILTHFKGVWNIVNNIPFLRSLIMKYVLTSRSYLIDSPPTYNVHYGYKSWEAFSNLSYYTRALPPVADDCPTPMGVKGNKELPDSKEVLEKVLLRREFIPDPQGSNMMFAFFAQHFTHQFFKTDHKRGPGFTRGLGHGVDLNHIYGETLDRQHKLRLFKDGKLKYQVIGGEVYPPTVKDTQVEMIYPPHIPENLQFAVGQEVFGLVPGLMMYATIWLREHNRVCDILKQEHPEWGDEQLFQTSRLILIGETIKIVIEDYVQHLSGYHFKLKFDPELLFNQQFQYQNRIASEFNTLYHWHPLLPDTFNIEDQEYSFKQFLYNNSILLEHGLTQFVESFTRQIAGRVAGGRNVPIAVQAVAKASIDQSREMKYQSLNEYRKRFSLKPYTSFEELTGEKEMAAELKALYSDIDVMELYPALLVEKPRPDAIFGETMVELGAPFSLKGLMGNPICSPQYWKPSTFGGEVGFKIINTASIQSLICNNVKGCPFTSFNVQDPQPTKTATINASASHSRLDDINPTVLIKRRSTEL
Briefly: Inhibition of COX2 in mouse RAW264.7 cells assessed as decrease in LPS-stimulated PGE2 production pretreated for 1 hrs followed by LPS addition and measured after 24 hrs by sandwich ELISA. Format: cell-based. In outline:
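RAW264.7 cells at about 1×10^4 cells/well, grown 12 h. Pretreated 1 h at 2.5, 5 or 10 μM, then stimulated with LPS 100 ng/mL for 24 h. PGE2 in the medium measured by PGE2 express ELISA, absorbance at 415 nm. Representative of three independent experiments.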

For data set [18], the system named is RAW264.7. The data set can be described thus: Antiinflammatory activity against mouse RAW264.7 cells assessed as downregulation of LPS-stimulated COX2 protein expression at 20 uM pretreated for 1 hrs followed by LPS addition and measured after 24 hrs by Western blot analysis. Format: functional, cell-based. In outline:
as §3

Data set [19] relates to RAW264.7. Briefly: Antiinflammatory activity against mouse RAW264.7 cells assessed as reduction in LPS-stimulated ROS production at 20 uM pretreated for 1 hrs followed by LPS addition and measured after 24 hrs by DCFH-DA dye based fluorescence assay. Format: functional, cell-based. In outline: as §4
Data set [20] relates to RAW264.7. Briefly: Antiinflammatory activity against mouse RAW264.7 cells assessed as decrease in LPS-stimulated TNFalpha production pretreated for 1 hrs followed by LPS addition and measured after 24 hrs by sandwich ELISA. Format: functional, cell-based.

`C[C@@H]1C[C@H]2[C@@H]3CCC4=CC(=O)C=C[C@]4(C)[C@@]3(F)[C@@H](O)C[C@]2(C)[C@@]1(O)C(=O)CO`: the outcome in the data set with RAW264.7 [1] and in the data set with RAW264.7 [2] was Active.
`CCCCC/C=N/NC(=O)c1cn(Cc2ccc(Cl)cc2)c2ccccc12`: the inhibition result in data set [3] and in data set [4] was “Active” throughout.
For `N#Cc1ccc(/C=N/NC(=O)c2cn(Cc3ccc(Cl)cc3)c3ccccc23)cc1`, the inhibition result in data set [5], in [6], in data set [3], in data set [4], in data set [13] and in [17] was “Active” throughout. The Activity result was “Non-Toxic” with RAW264.7 [7]; “Non-Toxic” in [8]; “Dose-dependent effect” with RAW264.7 [11]; “Dose-dependent effect” in the data set with RAW264.7 [12]; “Dose-dependent effect” in the data set on RAW264.7 [14]; “Dose-dependent effect” with RAW264.7 [15]. The Activity result in the data set on L929 is “Non-Toxic”; in the data set with RAW264.7 [20] it was “Dose-dependent effect”. The outcome in the data set with RAW264.7 [9], with RAW264.7 [18] and in the data set with RAW264.7 [19] was Active. The inhibition result (in data set [10]; in the data set on RAW264.7 [16]) was “Dose-dependent effect” throughout.
Turning to `O=C(N/N=C/c1ccco1)c1cn(Cc2ccc(Cl)cc2)c2ccccc12`, the inhibition entry in data set [3] and in data set [4] was “Active” each time.
Take `O=C(O)Cc1ccccc1Nc1c(Cl)cccc1Cl`: the result in the data set with RAW264.7 [19] was Active.
